The source made the active and inactive calls. The calls are words filed in the database; no cut-off is given here.
Experiments:
MCF7 = assay: Antiproliferative activity against human MCF7 cells assessed as reduction in cell growth at 10 uM incubated for 48 hrs by SRB assay relative to control; assay type: functional
How it was run: (§1)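 Early-passage cells plated at 40% confluency and left overnight, then exposed to 10 μM compound for 48 h. Growth was measured by sulforhodamine B staining, with absorbance at 510 nm. Percent growth inhibition was calculated against untreated cells.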

MDA-MB-231 = assay: Antiproliferative activity against human MDA-MB-231 cells assessed as reduction in cell growth at 10 uM incubated for 48 hrs by SRB assay relative to control; assay type: functional; how it was run: as §1
DLD-1 [1] = assay: Antiproliferative activity against human DLD-1 cells assessed as reduction in cell growth at 10 uM incubated for 48 hrs by SRB assay relative to control; assay type: functional; how it was run: as §1
HT-29 [2] = assay: Antiproliferative activity against human HT-29 cells assessed as reduction in cell growth at 10 uM incubated for 48 hrs by SRB assay relative to control; assay type: functional; how it was run: as §1
A549 = assay: Antiproliferative activity against human A549 cells assessed as reduction in cell growth at 10 uM incubated for 48 hrs by SRB assay relative to control; assay type: functional; how it was run: as §1
NCI-H358 = assay: Antiproliferative activity against human NCI-H358 cells assessed as reduction in cell growth at 10 uM incubated for 48 hrs by SRB assay relative to control; assay type: functional; how it was run: as §1
COLO 205 = assay: Antiproliferative activity against human COLO 205 cells assessed as reduction in cell growth incubated for 48 hrs by SRB assay; assay type: functional, cell-based; conditions: COLO 205, 48 h
How it was run: (§2)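 Colon cancer lines and CCD-18Co normal colon fibroblasts, early passage, plated at 40% confluency and incubated overnight. They were then treated with varying concentrations for 48 h. The SRB read-out was absorbance at 510 nm, and IC50 was taken as the half-maximal proliferation-inhibitory concentration.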

LoVo = assay: Antiproliferative activity against human LoVo cells assessed as reduction in cell growth incubated for 48 hrs by SRB assay; assay type: functional, cell-based; how it was run: as §2
HT-29 [3] = assay: Antiproliferative activity against human HT-29 cells assessed as reduction in cell growth incubated for 48 hrs by SRB assay; assay type: functional, cell-based; conditions: HT-29, 48 h; how it was run: as §2
DLD-1 [4] = assay: Antiproliferative activity against human DLD-1 cells assessed as reduction in cell growth incubated for 48 hrs by SRB assay; assay type: functional, cell-based; conditions: DLD-1, 48 h; how it was run: as §2
SW48 = assay: Antiproliferative activity against human SW48 cells assessed as reduction in cell growth incubated for 48 hrs by SRB assay; assay type: functional, cell-based; conditions: SW48, 48 h; how it was run: as §2
SW-620 = assay: Antiproliferative activity against human SW-620 cells assessed as reduction in cell growth incubated for 48 hrs by SRB assay; assay type: functional, cell-based; conditions: SW-620, 48 h; how it was run: as §2
CCD-18Co = assay: Antiproliferative activity against human CCD-18Co cells assessed as reduction in cell growth incubated for 48 hrs by SRB assay; assay type: cell-based; how it was run: as §2
DLD-1 [5] = assay: Induction of apoptosis in human DLD-1 cells assessed as viable cells at 7.5 uM incubated for 18 hrs by Annexin V-FITC and propidium iodide staining based flow cytometry analysis (reference value: 85.2 %); assay type: functional; conditions: read-out: Activity
DLD-1 [6] = assay: Induction of apoptosis in human DLD-1 cells assessed as early apoptotic cells at 7.5 uM incubated for 18 hrs by Annexin V-FITC and propidium iodide staining based flow cytometry analysis (reference value: 4.95 %); assay type: functional
DLD-1 [7] = assay: Induction of apoptosis in human DLD-1 cells assessed as late apoptotic cells at 7.5 uM incubated for 18 hrs by Annexin V-FITC and propidium iodide staining based flow cytometry analysis (reference value: 5.7 %); assay type: functional
DLD-1 [8] = assay: Induction of apoptosis in human DLD-1 cells assessed as necrotic cells at 7.5 uM incubated for 18 hrs by Annexin V-FITC and propidium iodide staining based flow cytometry analysis (reference value: 4.1 %); assay type: functional
DLD-1 [9] = assay: Induction of apoptosis in human DLD-1 cells assessed as increase in PARP cleavage at 5 to 7.5 uM by Western blot analysis; assay type: functional, cell-based; conditions: dose 5-7.5 µM
How it was run: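 DLD-1 cells were treated at 7.5 μM for 18 h and lysed in NP-40 buffer containing protease and phosphatase inhibitors. Protein was quantified by BCA, and equal amounts were run on 15% SDS-PAGE and transferred to PVDF. Cleaved PARP was probed and detected by enhanced chemiluminescence.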

DLD-1 [10] = assay: Induction of vacuole formation in human DLD-1 cells assessed as increase in cellular granularity at 7.5 uM incubated for 18 hrs by FACS analysis; assay type: functional, cell-based
How it was run: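 DLD-1 cells were given vehicle or 7.5 μM compound for 18 h. Cell size (forward scatter) and granularity (side scatter) were then read by flow cytometry.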

DLD-1 [11] = assay: Induction of autophagy in human DLD-1 cells assessed as vacuole formation at 7.5 uM incubated for 20 hrs by MDC staining based confocal microscopy; assay type: functional, cell-based
How it was run: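 DLD-1 cells were incubated with drug for 20 h and then labeled with monodansylcadaverine in PBS for 20 min at 37°C in the dark. After washing, cells were imaged at once by confocal microscopy (excitation 390 nm, emission 460 nm).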

DLD-1 [12] = assay: Induction of autophagy in human DLD-1 cells assessed as increase in LC3B-I to LC3B-II conversion at 7.5 uM incubated for 18 hrs by Western blot analysis; assay type: functional, cell-based
How it was run: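 Vehicle or 7.5 μM compound was applied to DLD-1 cells for 18 h. Cells were lysed in NP-40 with inhibitors and equal protein was resolved on 15% SDS-PAGE and blotted to PVDF. Blots were probed for LC3A/B, with GAPDH as reference, and detected by ECL.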

DLD-1 [13] = assay: Induction of autophagy in human DLD-1 cells assessed as increase in LC-3 punta formation at 1 to 5 uM incubated for 6 hrs by based confocal microscopy; assay type: functional, cell-based; conditions: dose 1-5 µM
How it was run: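 DLD-1 cells were grown overnight on coverslips and treated with vehicle or compound for 6 h. They were fixed in 4% paraformaldehyde, permeabilized with 0.1% Triton X-100 and blocked in 2% BSA. Primary antibody was applied overnight at 4°C, then fluorescent secondary for 2 h with a DAPI counterstain. LC3 puncta were imaged by confocal microscopy with a 63× oil objective.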

DLD-1 [14] = assay: Induction of autophagy in human DLD-1 cells assessed as increase in Beclin expression at 10 uM measured upto 6 hrs by Western blot analysis; assay type: functional, cell-based; conditions: time hrs <=6
How it was run: (§3)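 DLD-1 cells were treated with 10 μM compound or vehicle for the indicated times. Equal protein from NP-40 lysates was run on 15% SDS-PAGE and transferred to PVDF. Immunoblots for Beclin-1, Atg3, Atg5 and Atg7 were developed by chemiluminescence.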

DLD-1 [15] = assay: Induction of autophagy in human DLD-1 cells assessed as increase in Atg3 expression at 10 uM measured upto 6 hrs by Western blot analysis; assay type: functional, cell-based; conditions: time hrs <=6; how it was run: as §3
DLD-1 [16] = assay: Induction of autophagy in human DLD-1 cells assessed as increase in Atg5 expression at 10 uM measured upto 6 hrs by Western blot analysis; assay type: functional, cell-based; conditions: time hrs <=6; how it was run: as §3
DLD-1 [17] = assay: Induction of autophagy in human DLD-1 cells assessed as increase in Atg7 expression at 10 uM measured upto 6 hrs by Western blot analysis; assay type: functional, cell-based; conditions: time hrs <=6; how it was run: as §3
DLD-1 [18] = assay: Induction of autophagy in human DLD-1 cells assessed as vacuole formation at 5 uM measured upto 6 hrs by TEM analysis; assay type: functional, cell-based; conditions: time hrs <=6
How it was run: (§4)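 DLD-1 cells were treated at 5 μM for 6 h, fixed in 2.5% glutaraldehyde in phosphate buffer (pH 7.4) and post-fixed in 1% OsO4. Samples were dehydrated through ethanol and embedded in Spurr resin, and ultrathin sections were stained with uranyl acetate and lead citrate. Sections were viewed by TEM at 80 kV, with at least 200 cells per set across 4 grids.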

DLD-1 [19] = assay: Induction of autophagy in human DLD-1 cells assessed as mitochondrial damage at 5 uM measured upto 6 hrs by TEM analysis; assay type: functional, cell-based; conditions: time hrs <=6; how it was run: as §4
DLD-1 [20] = assay: Induction of autophagy in human DLD-1 cells assessed as nuclear damage at 5 uM measured upto 6 hrs by TEM analysis; assay type: functional, cell-based; conditions: time hrs <=6; how it was run: as §4
DLD-1 [21] = assay: Induction of autophagy in human DLD-1 cells assessed as vacuole formation at 7.5 uM incubated for 24 hrs by phase contrast microscopic analysis; assay type: functional, cell-based
How it was run: (§5)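 DLD-1 cells received vehicle, 7.5 μM compound alone, or compound plus 100 nM bafilomycin A1 pretreatment for 24 h. Cells were then examined by phase-contrast microscopy.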

DLD-1 [22] = assay: Induction of autophagy in human DLD-1 cells assessed as reduction in cell viability at 7.5 uM incubated for 24 hrs by crystal violet staining based phase contrast microscopic analysis; assay type: functional
DLD-1 [23] = assay: Induction of autophagy in human DLD-1 cells assessed as vacuole formation at 7.5 uM incubated for 24 hrs in presence of Bafilomycin-A1 by phase contrast microscopic analysis; assay type: functional, cell-based; how it was run: as §5
DLD-1 [24] = assay: Induction of autophagy in human DLD-1 cells assessed as reduction in cell viability at 7.5 uM incubated for 24 hrs in presence of Bafilomycin-A1 by crystal violet staining based phase contrast microscopic analysis; assay type: functional

- IC50 (COLO 205): 2.03 µM
- IC50 (LoVo): 3.33 µM
- IC50 (HT-29 [3]): 4.15 µM
- IC50 (DLD-1 [4]): 4.46 µM
- IC50 (SW48): 3.14 µM
- IC50 (SW-620): 1.86 µM
Structure (SMILES): CCCCCCCCCCCCCC[C@H](O)[C@@H](N)Cc1ccc(OC)cc1
- inhibition at 10 µM (MCF7): 89.3%
- inhibition at 10 µM (MDA-MB-231): 96.8%
- inhibition at 10 µM (DLD-1 [1]): 97.3%
- inhibition at 10 µM (HT-29 [2]): 97.7%
- inhibition at 10 µM (A549): 94.8%
- inhibition at 10 µM (NCI-H358): 90.4%
- IC50 (CCD-18Co): > 10 µM
- viability at 7.5 µM (DLD-1 [5]): 93.6%
- Activity (DLD-1 [6]): 0.46%
- Activity (DLD-1 [7]): 0.8%
- Activity (DLD-1 [8]): 5%
- Activity (DLD-1 [9]): inactive
- Activity (DLD-1 [10]): Active
- Activity (DLD-1 [11]): Active
- Activity (DLD-1 [12]): Active
- Activity (DLD-1 [13]): Active
- Activity (DLD-1 [14]): Active
- Activity (DLD-1 [15]): Active
- Activity (DLD-1 [16]): Active
- Activity (DLD-1 [17]): Active
- Activity (DLD-1 [18]): Active
- Activity (DLD-1 [19]): inactive
- Activity (DLD-1 [20]): inactive
- Activity (DLD-1 [21]): Active
- Activity (DLD-1 [22]): Active
- Activity (DLD-1 [23]): inactive
- Activity (DLD-1 [24]): inactive
